{"data": "Published values of several laboratories", "ST14": "Suppressor of tumorigenicity 14 protein (ST14, Homo sapiens, UniProt Q9Y5Y6)", "CDK2 with cyclin A2": "Cyclin-dependent kinase 2, with cyclin A2 (CDK2, Homo sapiens, UniProt P24941)"}
{"Compound": "Cc1cc([C@@H](C)Nc2ccccc2C(=O)O)c2nc(N3CCC(F)(F)CC3)c(C#N)c(=O)n2c1", "target": "Angiopoietin-1 receptor (TEK, Homo sapiens, UniProt Q02763)", "assay": "binding, competition with immobilised ligand", "conditions": "10 µM", "endpoint": "remaining binding", "value": "100%"}
{"Compound": "CC(C)(C)c1ccc(C[C@H](NC(=O)[C@H](Cc2cscn2)NC(=O)CCc2ccccc2)C(=O)N[C@@H](CCCNC(=N)N)C(=O)c2nc3ccccc3s2)cc1", "target": "ST14", "assay": "enzyme activity, inhibitor", "conditions": "0.1 µM", "endpoint": "remaining activity", "value": "80%"}
{"Compound": "CC(=O)Nc1c(N)nc(SCC(=O)N/N=C/c2ccc([N+](=O)[O-])cc2)[nH]c1=O", "target": "CDK2 with cyclin A2", "assay": "enzyme activity, inhibitor", "conditions": "0.5 µM", "endpoint": "inhibition", "value": "51.5%"}
{"Compound": "N=C(N)NCCC[C@H](NC(=O)[C@@H](NC(=O)[C@H](Cc1cscn1)NC(=O)CCc1ccccc1)C(c1ccccc1)c1ccccc1)C(=O)c1nc2ccccc2s1", "target": "ST14", "assay": "enzyme activity, inhibitor", "conditions": "0.1 µM", "endpoint": "remaining activity", "value": "76%"}
{"Compound": "CC(=O)Nc1c(N)nc(SCC(=O)NN)[nH]c1=O", "target": "CDK2 with cyclin A2", "assay": "enzyme activity, inhibitor", "conditions": "0.5 µM", "endpoint": "inhibition", "value": "53.4%"}
{"Compound": "CNc1ncc2c(/C=C/C(=O)N3CCC(OC)CC3)nn(Cc3cccc(C(F)(F)F)c3)c2n1", "target": "Cyclin-dependent kinase 8, with cyclin C (CDK8, Homo sapiens, UniProt P49336)", "assay": "enzyme activity, inhibitor, radiometric", "conditions": "1 µM", "endpoint": "remaining activity", "value": "105%"}
{"Compound": "C=CC(=O)N1CCC(COCC(=O)N2CCN(c3nc(-c4cnc(N)nc4C(F)F)nc(N4CCOC[C@@H]4C)n3)CC2)CC1", "target": "Vascular endothelial growth factor receptor 3 (FLT4, Homo sapiens, UniProt P35916)", "assay": "binding, competition with immobilised ligand", "conditions": "1 µM", "endpoint": "remaining binding", "value": "83%"}
{"Compound": "COc1cc(-c2cncc3c2CN(C)Cc2cc(N4CCNCC4)ccc2-3)cc(OC)c1OC", "target": "Cyclin-dependent kinase 2, with cyclin A (CDK2, Homo sapiens, UniProt P24941)", "assay": "enzyme activity, inhibitor", "conditions": "1 µM", "endpoint": "remaining activity", "value": "100%"}
{"Compound": "N=C(N)NCCC[C@H](NC(=O)[C@@H]1CCCN1C(=O)[C@H](Cc1cscn1)NC(=O)CCc1ccccc1)C(=O)c1nc2ccccc2s1", "target": "ST14", "assay": "enzyme activity, inhibitor", "conditions": "0.1 µM", "endpoint": "remaining activity", "value": "61%"}
{"Compound": "CNC(=O)c1cc(Oc2ccc(NC(=O)Nc3ccc(Cl)c(C(F)(F)F)c3)cc2)ccn1", "target": "CDK2 with cyclin A2", "assay": "enzyme activity, inhibitor", "conditions": "1 µM", "endpoint": "inhibition", "value": "81.4%"}
